The test system of assay [1] is HL-60. The experiment in a line: The ability to induce differentiation of human promyelocytic leukemia cell line HL-60 to mature granulocytes was determined by nitro blue tetrazolium (NBT) reduction assay; Inactive. The class given is functional, cell-based. The essentials: (§1)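 HL-60 cells grown in RPMI1640 with 5% FCS and antibiotics were seeded at about 8×10^4 cells/mL. Compounds were added from 2 mM ethanol stocks (final ethanol below 0.5%; ethanol-only controls) and cells incubated 4 days. Percent differentiated cells was scored by NBT reduction (0.2% NBT plus TPA 200 ng/mL, 20 min, 37 °C; formazan-positive cells counted, minimum 200 cells). Assays were run at least twice, and ED50 was obtained by the van der Waerden method.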

For assay [2], the system named is HL-60. The experiment in a line: The ability to induce differentiation of human promyelocytic leukemia cell line HL-60 to mature granulocytes was determined by nitro blue tetrazolium (NBT) reduction assay. The note with it: read-out: ED50 (the source's name). The class given is functional. The essentials: as §1
Assay [3] concerns HL-60. Nature of the assay: The ability to induce differentiation of human promyelocytic leukemia cell line HL-60 to mature granulocytes relative to retinoic acid was determined by nitro blue tetrazolium (NBT) reduction assay. In kind it is functional. The essentials:
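HL-60 cells in RPMI1640 with 5% FCS, 37 °C, 5% CO2, seeded at about 8×10^4 cells/mL. Compounds were added from 2 mM ethanol stocks (final ethanol below 0.5%) and cells incubated 4 days. NBT reduction (0.2% NBT, TPA 200 ng/mL, 20 min, 37 °C) was scored on ≥200 cells. ED50 was calculated by van der Waerden; the value is the retinoic acid ED50 divided by the compound ED50 from concurrent runs, ×100.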

Data on 13 molecules can be found in ChEMBL document CHEMBL1127514, “Retinobenzoic acids. 6. Retinoid antagonists with a heterocyclic ring” (1994).

Active and inactive are the calls of the source. The rule behind the calls is not given here.

Take `CC1(C)CCC(C)(C)c2cc3c(cc21)nc(-c1ccc(C(=O)O)cc1)n3Cc1ccccc1`: in assay [1], the ED50 result was “inactive”.
For the molecule `CN1c2cc3c(cc2N=C(c2ccc(C(=O)O)cc2)c2ccccc21)C(C)(C)CCC3(C)C`, the ED50 result in assay [1] was “inactive”.
As for `CC1(C)CCC(C)(C)c2cc3c(cc21)Nc1ccccc1C(c1ccc(C(=O)O)cc1)N3` (stereo unspecified), the EC50 in assay [2] was > 10000 nM. Also, the Relative activity in assay [3] is < 0.01.
Turning to `Cn1c(-c2ccc(C(=O)O)cc2)nc2cc3c(cc21)C(C)(C)CCC3(C)C`, the EC50 in assay [2] is 3.4 nM. This molecule had a Relative activity in assay [3] of 65.
With `CN1C(=O)CC(c2ccc(C(=O)O)cc2)=Nc2cc3c(cc21)C(C)(C)CCC3(C)C`, the EC50 in assay [2] was 530 nM. This molecule had a Relative activity in assay [3] of 0.43.
For the molecule `CC1(C)CCC(C)(C)c2cc(NC(=O)c3ccc(C(=O)O)cc3)ccc21` [TAMIBAROTENE], in assay [2], the EC50 came to 0.79 nM. Moreover, the Relative activity in assay [3] amounted to 350.
For `CC(C)n1c(-c2ccc(C(=O)O)cc2)nc2cc3c(cc21)C(C)(C)CCC3(C)C`, in that order: > 10000 nM and < 0.01.
On to `CC1(C)CCC(C)(C)c2cc3c(cc21)nc(-c1ccc(C(=O)O)cc1)n3-c1ccccc1`, for which, in assay [1], the ED50 entry is “inactive”.
Consider `CC1(C)CCC(C)(C)c2cc3c(cc21)N=C(c1ccc(C(=O)O)cc1)CC(=O)N3`, for which the ED50 result in assay [1] was “inactive”.
`CC1(C)CCC(C)(C)c2cc3[nH]c(-c4ccc(C(=O)O)cc4)nc3cc21`: the EC50 in assay [2] was found to be 320 nM. This molecule also displayed a Relative activity in assay [3] of 0.7.
As for `CCn1c(-c2ccc(C(=O)O)cc2)nc2cc3c(cc21)C(C)(C)CCC3(C)C`, the EC50 in assay [2] was found to be 46 nM. For the same molecule, the Relative activity in assay [3] turned out to be 4.9.
As for `CC1(C)CCC(C)(C)c2cc3c(cc21)NC(=O)CN(c1ccc(C(=O)O)cc1)C3=O`, the ED50 entry in assay [1] was “inactive”.
As to `CC1=C(/C=C/C(C)=C/C=C/C(C)=C/C(=O)O)C(C)(C)CCC1` [TRETINOIN], in assay [2], the EC50 came out at 2.4 nM. In assay [3], this molecule displayed a Relative activity of 100.
